Diaphorase inh: diaphorase inhibition or chemical oxidation counter-screen; diaphorase resazurin-to-resorufin fluorescence, NADH, 16 min; bacterial (C. kluyveri) enzyme, not human; inhibition, % at 20 µM; hit rate 0.69% among 190,000; AID 1217;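 active means primary screen inhibition at 20 µM above a set limit, cut at about 50% in these data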;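 further: plate controls were DMSO with full reaction for no effect and wells lacking NADH for full effect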
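System: Bacterial diaphorase enzyme (C. kluyveri) | Incubation: 16-min room-temperature incubation before reading | Benchmarks: No-NADH positive control and DMSO neutral control | Measured by: Resorufin fluorescence 544/590 nm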
HKDC1 inhibitor: blocks human hexokinase HKDC1 activity; Q2TB90; recombinant HKDC1, G6PDH/diaphorase resazurin coupled fluorescence; inhibition, % at 20 µM; hit rate 0.16% among 340,000; AID 493160;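 active means inhibition above about 35% when tested at 20 µM, limit read from the data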;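 further: plate controls were DMSO wells with enzyme for no effect and DMSO wells lacking enzyme for full effect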
Target sequence (Q2TB90 whole entry, looked up): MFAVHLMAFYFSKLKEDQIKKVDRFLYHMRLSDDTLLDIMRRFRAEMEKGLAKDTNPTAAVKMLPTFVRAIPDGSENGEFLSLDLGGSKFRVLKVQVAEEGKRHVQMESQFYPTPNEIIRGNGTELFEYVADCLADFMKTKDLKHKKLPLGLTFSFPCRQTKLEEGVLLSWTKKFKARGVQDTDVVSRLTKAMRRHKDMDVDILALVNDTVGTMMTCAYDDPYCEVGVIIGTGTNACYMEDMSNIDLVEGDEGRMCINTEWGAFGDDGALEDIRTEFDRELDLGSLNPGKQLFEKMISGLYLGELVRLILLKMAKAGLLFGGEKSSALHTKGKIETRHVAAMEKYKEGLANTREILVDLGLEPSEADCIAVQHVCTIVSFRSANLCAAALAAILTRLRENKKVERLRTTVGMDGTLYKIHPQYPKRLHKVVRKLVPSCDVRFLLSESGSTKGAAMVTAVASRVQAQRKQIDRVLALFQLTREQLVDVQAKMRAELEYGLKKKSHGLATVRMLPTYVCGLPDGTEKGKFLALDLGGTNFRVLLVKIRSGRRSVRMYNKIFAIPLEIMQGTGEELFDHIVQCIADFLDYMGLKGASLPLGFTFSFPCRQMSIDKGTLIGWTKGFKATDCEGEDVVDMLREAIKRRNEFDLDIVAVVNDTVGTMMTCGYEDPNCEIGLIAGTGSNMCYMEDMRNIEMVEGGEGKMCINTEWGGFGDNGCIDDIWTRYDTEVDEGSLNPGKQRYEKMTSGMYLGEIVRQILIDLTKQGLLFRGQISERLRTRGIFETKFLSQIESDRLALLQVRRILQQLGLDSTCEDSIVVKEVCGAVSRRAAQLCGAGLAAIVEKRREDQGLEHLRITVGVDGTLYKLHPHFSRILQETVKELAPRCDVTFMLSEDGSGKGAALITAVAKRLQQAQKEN
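Assay system: in-house recombinant HK5 (HKDC1) enzyme. Input: HKDC1 at 5 µg/mL. Medium: Tris pH 8.0 buffer with MgCl2, Tween-20, BSA, BME. Dosing: single 20 µM dose. Schedule: 90 min reaction incubation at room temperature, dark. Signal: resazurin-to-resorufin fluorescence via G6PDH and diaphorase coupling, 525/613 nm. Controls: DMSO-enzyme wells negative, buffer-substituted wells positive.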
G6PDH counter: counter-screen for G6PDH assay hits: L. mesenteroides G6PDH inhibition; inhibition, % at 5 µM; AID 1020; Purified L. mesenteroides G6PDH, diaphorase/resazurin coupled fluorescence, 45 min; hit rate 0.12% among 200,000; in the data active means inhibition above about 50%
Diaph act CS: counter-screen for diaphorase-based assays: diaphorase activators and chemical reducers; Diaphorase/resazurin coupled assay, resorufin fluorescence, 16 min; hits give high values; 1 = vehicle wells, 0 = NADH-free wells; activation factor at 20 µM; hit rate 0.005% among 190,000; AID 1229;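 active means diaphorase activity raised at least twofold by the compound at 20 µM; inactive means activation factor below 2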
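Assay system: bacterial diaphorase enzyme (C. kluyveri) / Input: enzyme 0.07 U/mL final / Medium: 50 mM HEPES pH 7.4 with 4.542 mM MgCl2, 0.005% Tween 20 / Doses: single compound dose of 20 µM, 1% DMSO final / Incubation: 16 min enzyme reaction, ambient temperature / Signal: fluorescence, excitation 544 nm and emission 590 nm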
Arbovirus inh: blocks arbovirus infection. hit rate 0.37% among 200,000. inhibition, % at 10 µM. arbovirus infection cell-based antiviral screen. AID 1251; in the data active means inhibition above about 30%
HKDC1 act conf2: HKDC1 (human) activation, single-dose confirmed. shares compounds with HKDC1 inhibitor. recombinant HKDC1, G6PDH/diaphorase resazurin fluorescence; hits give low values. inhibition, % at 20 µM. hit rate 14% among 740;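 active means inhibition at or below a set negative limit, negative inhibition meaning the enzyme was activated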
The depositor's hits bear a star; / = no result given. Hits are enriched below; roughly 0.74% of the tested compounds scored in any of these assays.

SMILES | Diaphorase inh | HKDC1 inhibitor | G6PDH counter | Diaph act CS | Arbovirus inh | HKDC1 act conf2
O=S(=O)(NC1c2cccc3cccc(c23)C1N1CCNCC1)c1ccccc1 (stereo not drawn) | 36 | -56 | -24 | 0.6 | -11 | -95*
COC1=C(OC)C(=O)C(Sc2ccc3ccccc3c2)=CC1=O | / | 71* | / | / | / | 71
COc1cc(/C=C(\C#N)c2nc3ccc(C)cc3[nH]2)cc([N+](=O)[O-])c1O | 98* | 41* | 17 | 0 | 44* | 42
COc1ccc(/C=N/NC(=O)c2ccco2)cc1OCc1ccccc1 | / | -2 | / | / | / | /
C=CCN(CC=C)Cc1c(O)ccc2c1oc(=O)c1ccccc12 | / | 34 | / | / | / | 23
O=C(Nc1ccc(N2CCOCC2)cc1)Nc1ccc2nc(-c3ccco3)c(-c3ccco3)nc2c1 | 21 | 18 | 12 | 0.8 | -26 | /
O=C(NN=Cc1cc(Br)c(O)c(Br)c1)c1ccccc1NS(=O)(=O)c1cccs1 | / | 10 | / | / | / | /
Cc1cc(SCC(=O)N/N=C/c2ccc(O)c(O)c2O)c(C)cc1Br | 0 | 45* | -6 | 1 | -26 | 8
COc1ccc(/C=C(\C#N)C(=O)NCC(c2ccc(F)cc2)N2CCOCC2)cc1 (stereo not drawn) | / | -2 | / | / | / | /
COc1ccc2nc(NN=C(C)c3ccccn3)cc(C)c2c1 | / | -3 | / | / | / | /
O=C(O)[C@@H](c1ccccc1)N1Cc2ccccc2C1=O | -8 | 52* | 4 | 1.1 | 7 | 44
Cc1csc(=O)n1CCC(=O)OC(C)C(=O)NCc1ccccc1 (stereo not drawn) | / | 1 | / | / | / | /
CCC(Oc1cc(Cl)ccc1Cl)C(=O)N1CCCN(C)CC1 (stereo not drawn) | / | 2 | / | / | / | /
CC1(C)CC(=O)C(c2ccccc2)(c2ccccc2)C(=O)C1 | / | -8 | / | / | / | /
COc1ccc(N(CC(=O)NCCSCc2ccccc2C)S(=O)(=O)c2ccccc2)cc1 | / | -3 | / | / | / | /
Cc1ccc(-n2c(C)nn(Cc3ccc([N+](=O)[O-])cc3)c2=O)cc1 | -1 | -7 | -2 | 1 | 0 | /
O=C(Nc1cccc(C(F)(F)F)c1)c1ccc2nc(-c3ccco3)c(-c3ccco3)nc2c1 | 24 | 34 | 11 | 0.8 | -4 | /
O=c1nc(-c2ccccc2)c2cc(Br)ccc2[nH]1 | / | -1 | / | / | / | /
Oc1ccc(/C=N/NC(=S)Nc2cccnc2)c(O)c1 | 21 | -40 | -14 | 0.8 | -35 | 15
N#C/C(=C(/O)CCl)c1nc2c(s1)CCc1ccccc1-2 | / | 44* | / | / | / | 46
CCOc1ccccc1N=C1SCC(C)N1C(=O)C1CCN(c2ncnc3sc(C)c(C)c23)CC1 (stereo not drawn) | / | 0 | / | / | / | /
CCCCN(C(=O)c1cccc(S(=O)(=O)N(C)c2ccc(C)cc2)c1)c1c(N)n(CC(C)C)c(=O)[nH]c1=O | / | 0 | / | / | / | /
CCOc1ncccc1C(=O)OCC(=O)NCc1ccc(C(=O)OC)cc1 | / | -5 | / | / | / | /
O=C1C(=O)c2c(C(=O)c3ccccc3)coc2-c2ccccc21 | 62* | 51* | 61* | 0.4 | -33 | 53
O=C1/C(=C\c2cccnc2)SC(=S)N1c1ccc(F)cc1 | -18 | -7 | 1 | 1.2 | 10 | /
SMILES | Diaphorase inh | HKDC1 inhibitor | G6PDH counter | Diaph act CS | Arbovirus inh | HKDC1 act conf2
Cc1ccc(NC(=S)N2CCC(N(C)CC3CCCO3)CC2)cc1 (stereo not drawn) | 14 | -1 | 8 | 0.9 | 3 | /
CCN(CC)c1ccc(C(=C2C=CC(=[N+](CC)CC)C=C2)c2ccccc2)cc1 | / | 14 | / | / | / | /
O=C(Nc1cccc(S(=O)(=O)NC2=NCCC2)c1)c1cc(F)c(F)c(F)c1F | / | -6 | / | / | / | /
CC(C)(CC(=O)O)CC(=O)Nc1ccc2c(c1)ncn2CCc1ccccc1 | / | -4 | / | / | / | /
Cc1ccc(NC(=O)c2ncn(CCCN[C@H](C)c3cccc4ccccc34)n2)cc1C | / | -2 | / | / | / | /
O=C(CN1C(=O)/C(=C2\SC(=S)N(CCS(=O)(=O)O)C2=O)c2ccccc21)Nc1cccc(Br)c1 | / | 58* | / | / | / | 13
O=S(=O)(Nc1ccc(O)c2ccccc12)c1cccs1 | / | 51* | / | / | / | 31
COC(=O)C(Cc1ccccc1)NC(=O)c1ccc(NS(=O)(=O)c2ccc3[nH]c(=O)[nH]c3c2)cc1 (stereo not drawn) | / | 5 | / | / | / | /
CC(=NNc1nc2ccccc2o1)c1cc2ccccc2cn1 | / | -48 | / | / | / | -77*
CCNc1ccc(Br)cc(C(=O)/C=C/c2c(Cl)cccc2Cl)c1=O | 44 | 37* | 22 | 0.6 | -34 | -3
CCCc1nc2oc3c(NCC4CCCO4)ncnc3c2c2c1COC(C)(C)C2 (stereo not drawn) | 37 | 35* | -6 | 0.6 | -2 | 29
Cc1cc(C)c(S(=O)(=O)Nc2cc(SCC(=O)O)c(O)c3ccccc23)cc1C | 49 | 54* | 35 | 0.5 | -47 | 41
COc1cc(/C=C2\SC(c3ccc(C)cc3)=NC2=O)cc(OC)c1O | 66* | 48* | -67 | 0.3 | 2 | 32
Cc1c(N=C2Nc3cccc4cccc2c34)c(=O)n(-c2ccccc2)n1C | 8 | 4 | 6 | 0.9 | -4 | /
O=C(O)CCCNc1cc(N2CCN(C(=O)c3ccco3)CC2)c2noc3c2c1C(=O)c1ccccc1-3 | / | 22 | / | / | / | /
CCOC(=O)c1ccc(CC(=O)c2oc3cc(O)ccc3c2C)o1 | 22 | 20 | 8 | 0.8 | 4 | /
CCCn1c(SCC(=O)Nc2ccccc2OC)nnc1-c1ccco1 | / | -1 | / | / | / | /
CC(C)n1ncc2c(C(=O)NCCc3ccc(F)cc3)cc(C3CC3)nc21 | / | 5 | / | / | / | /
NC(=O)c1ccccc1N/C=C/C(=O)c1ccccc1 | 12 | 3 | 0 | 0.9 | -2 | /
Cc1cc(C)c(S(=O)(=O)/N=C2/C=C(SCC(=O)O)C(=O)c3ccccc32)cc1C | 29 | 51* | 51* | 0.7 | 1 | 30
CC(=O)NC1C(=O)N(CCN2CCOCC2)c2ccc(C)cc21 (stereo not drawn) | / | 86* | / | / | / | 70
COc1ccccc1Nc1nnc(SCc2nnc(-c3cc(OC)c(OC)c(OC)c3)o2)s1 | 50* | 35 | -5 | 0.5 | -4 | 33
O=C(O)c1ccc(N=Cc2c(O)ccc3ccccc23)cc1 | / | 33 | / | / | / | 43
CC(C)(C)c1nnc(NC(=O)c2cccnc2)s1 | 7 | -9 | 10 | 0.9 | 1 | /
CCOC(=O)c1c(CN2CCCCC2)n(C)c2ccc(OC)c(S(=O)(=O)c3ccccc3)c12 | 7 | 1 | 2 | 0.9 | 1 | /
COc1ccc(/C=N/NC(=S)SC)cc1OC | 50 | -14 | 2 | 0.5 | 0 | /
COc1cc(NS(=O)(=O)c2ccc(NC(=O)c3ccc(F)cc3)cc2)ncn1 | / | -59 | / | / | / | -33

Screens deposited in PubChem BioAssay by several laboratories.
